# SR-BI HDL uptake: mouse SR-BI HDL lipid transfer inhibition; actives 0.96% (n = 320,000); inhibition, % at 12.5 µM; ldlA[mSR-BI] CHO cells, DiI-HDL uptake fluorescence, 3 h; Q61009;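 active = mean replicate inhibition of at least 70% and a set share of replicates each scoring 70 or more; inconclusive = meets just one of the two criteria; inactive = fails both criteria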;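 note: 0% = median of neutral control wells and 100% = median of positive control wells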
# Target sequence (Q61009 whole entry, looked up): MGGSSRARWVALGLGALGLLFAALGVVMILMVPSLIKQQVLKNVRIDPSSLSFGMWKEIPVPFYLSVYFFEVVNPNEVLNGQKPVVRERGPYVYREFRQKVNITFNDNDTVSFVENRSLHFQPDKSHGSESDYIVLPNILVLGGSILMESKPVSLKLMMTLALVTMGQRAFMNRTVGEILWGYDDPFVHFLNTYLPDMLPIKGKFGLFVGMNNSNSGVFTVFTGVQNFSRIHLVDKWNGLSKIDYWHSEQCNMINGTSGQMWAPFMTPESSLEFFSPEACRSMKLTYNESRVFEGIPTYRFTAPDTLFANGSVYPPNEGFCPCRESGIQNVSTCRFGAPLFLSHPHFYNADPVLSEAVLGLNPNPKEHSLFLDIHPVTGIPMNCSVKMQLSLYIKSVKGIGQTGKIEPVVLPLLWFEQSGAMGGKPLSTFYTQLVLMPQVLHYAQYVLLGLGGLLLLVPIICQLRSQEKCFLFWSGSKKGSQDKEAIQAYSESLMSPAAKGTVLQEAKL
# SR-BI DiI-HDL act: SR-BI HDL lipid transfer activation | CHO ldlA[mSR-BI] cells, DiI-HDL uptake fluorescence, 3 h; 100 = double the neutral-control signal | activation, % at 12.5 µM | actives 0.096% (n = 320,000) | AID 504775;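 active = mean replicate activation of at least 60% and every replicate at or above 60%; inconclusive = mean or all-replicate condition met, but not both; inactive = mean below 60% and not all replicates reaching 60%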;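 note: 0% = median plate neutral-control signal and 100% = twice that signal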
#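 Material: SR-BI-overexpressing, LDLR-lacking CHO cells; schedule: compound exposure 3 h, 37 °C; reagent: DiI-labelled HDL at 10 µg/mL final; technique: bottom-read fluorescence, 550/595 nm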
# XiGFP reactiv: X-chromosome reactivation activator; actives 0.055% (n = 360,000); XiGFP mouse fibroblasts, % GFP-positive cells imaging, 3 d; cells co-treated with 5-aza-dC sensitizer; scaled so ellipticine positive control = 100%; activation, % at 7.58 µM; AID 743238;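 active = mean normalized replicate activation at least 10% and every replicate at or above 10%; inconclusive = only one of the two criteria met; inactive = mean below 10% and not all replicates reach 10%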;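 note: 0% = median of on-plate neutral control wells and 100% = ellipticine 6 µM median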
#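 Assay system – SV40-immortalized XiGFP fibroblast cells, line 68-5-11 · Buffer or medium – DMEM supplemented with 5-aza-dC as sensitizing agent · Dosing – one concentration, pinned · Benchmarks – positive control ellipticine, 6 µM final · Times – 3 days compound exposure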
# dFosB activator: activators of mouse delta FosB homodimer. purified delta FosB, TAMRA-CDK5 oligo fluorescence polarization; percent of positive-control signal above neutral wells. activation, % at 25 µM. P13346. actives 0.99% (n = 340,000);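 active = mean activation above about 17%, with every replicate also reaching it, limit read from the data, passing the limit was not always enough; inconclusive = only one of the two conditions met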
# rRNA inh HTS: inhibitors of bacterial rRNA selective over humanized ribosomes | E. coli WT GFP vs humanized-ribosome RFP mutants, fluorescence, 24 h; stronger effect = lower value; DMSO median 0, no signal -100 | actives 1.6% (n = 350,000) | AID 720706 | GFP signal change (wild-type ribosome), % (concentration not given with the values);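 active = significant combined selectivity score with lowered wild-type GFP, culture density cut under 30%, mutant RFP and density less affected; inactive = any of these conditions unmet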
# PvdQ inh: blocks Pseudomonas aeruginosa PvdQ acylase activity. purified PvdQ acylase, fluorescence plate reader. inhibition, % at 10 µM. actives 0.063% (n = 340,000). AID 488965; in the data active = inhibition above about 30%, passing the limit was not always enough; inconclusive = no clear call, values can overlap the other calls;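 note: 0% = vehicle neutral wells and 100% = reference inhibitor wells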
# DiI quench: counter-screen for SR-BI lipid transfer inhibitors: DiI fluorescence quenchers; AID 540326; shares compounds with SR-BI HDL uptake; cell-free DiI-HDL fluorescence quenching, 30 min; actives 20% (n = 470); AC50, µM (highest dose often 35 µM), without a hit: at the highest dose activity change, negative = quenching;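 active = quenching, a falling signal, with AC50 below a set limit tied to the top valid dose, actives reach about 32 µM in these data; inconclusive = no clear call, values can overlap the other calls; inactive = rising signal, and the rest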
# Starred values were filed as active, the others as inactive; ? = inconclusive; / = no result shown; ! = not active in a repeat. The list is not random: actives were taken first. Their share in the collection is about 2.6%.
SMILES,SR-BI HDL uptake,SR-BI DiI-HDL act,XiGFP reactiv,dFosB activator,rRNA inh HTS,PvdQ inh,DiI quench
Cc1ccc(S(=O)(=O)Nc2ccccc2C(=O)NCc2cccnc2)cc1,-8.8,8.8,0.0,-2.7,-8.7,-12.8,/
O=C(NCCc1ccccc1)c1ccc2c(c1)OCCO2,-8.1,8.1,0.0,6.5,/,-12.9,/
C=CCN(CC=C)C(=O)COn1nnc2ccc(S(=O)(=O)N3CCOCC3)cc21,17.0,-17.0,0.4,-3.5,7.0,2.7,-4.1%
CCOC(=O)C1=C(CNCCOc2ccc(OC)cc2)NC(=O)NC1c1ccc2c(c1)OCO2 (stereo not given),?,-71.9,0.0,-11.7,-17.1,-9.1,-3.9%
CNc1cnn(-c2ccc(C)cc2)c(=O)c1Sc1ccc(C)cc1,70.0*,-70.0,0.0,-7.7,21.8,5.7,1.1%
COc1cccc(NC(=O)CCCNC(=O)Cn2cnc3sc(C)c(C)c3c2=O)c1,18.4,-18.4,1.3,-5.7,14.8,9.7,/
Cc1cc(N2CCN(C(=O)c3ccco3)CC2)n2ncc(-c3ccccc3)c2n1,78.3*,-78.3,/,-1.0,/,3.4,-9.5%
C[C@H](CO)N1C[C@H](C)[C@@H](CN(C)S(=O)(=O)c2ccc(Cl)cc2)Oc2c(NC(=O)NC3CCCCC3)cccc2C1=O,/,/,0.1,/,-5.6,/,/
O=C(COC(=O)c1ccccc1F)Nc1ccc(S(=O)(=O)N2CCOCC2)cc1,8.8,-8.8,0.0,-12.4,-3.7,-8.5,/
COc1ccc(C2c3sc(=O)[nH]c3SC3C4CCC(C4)C23)cc1OC (stereo not given),?,-71.6,/,-8.1,/,-12.7,-9.4%
C=CCn1c(SCC(=O)/C(C#N)=C(\C)N)nc2sc(CC)cc2c1=O,18.3,-18.3,0.0,8.9,-5.2,-10.6,/
N#CCCN(C(=O)COC(=O)CCc1c[nH]c2ccccc12)c1ccc(F)cc1,-15.8,15.8,0.0,0.3,-7.6,-17.0,-12.7%
Cc1cc(C)nc(N2CCC(C(=O)N3CCN(c4cc(Cl)ccc4C)CC3)CC2)n1,102.5*,-102.5,/,-15.1,/,-10.9,-1.7%
O=C(Nc1ccccc1F)c1ccc2c(c1)CCN2S(=O)(=O)c1ccccc1,52.6,-52.6,0.0,-0.2,-9.8,-16.2,-0.6%
Cc1cc(C)nc(SCCC(=O)Nc2cccc3ccccc23)n1,17.1,-17.1,/,-1.4,/,8.0,/
Oc1ccc(Br)cc1CNc1cccc2cccnc12,11.3,-11.3,0.1,0.0,-42.2,2.1,/
O=C(Nc1ccn(Cc2c(F)c(F)c(F)c(F)c2F)n1)c1ccc(COc2ccccc2Cl)cc1,73.1*,-73.1,/,4.1,/,-11.7,-1.1%
Cc1ccc(NC(=O)c2ccc3c(c2)CCN3S(C)(=O)=O)cc1C,?,-70.4,0.0,-5.3,-5.4,-11.7,0.3%
CC(C)c1nnc(NC(=O)CCC(=O)N2CCN(C3c4ccccc4-c4ccccc43)CC2)s1,?,-73.1,-0.1,-10.4,5.1,-7.9,-2.5%
CCC(C(=O)NC1CCCC1)N(C(=O)Cn1nnc(-c2ccc(OC)c(OC)c2)n1)c1cccc(O)c1 (stereo not given),28.0,-28.0,0.1,-12.0,-5.6,-2.9,0.0%
CSc1ccc(CNC(=O)c2c(C)noc2C)s1,-5.1,5.1,0.0,-2.5,13.3,-9.0,/
COC(=O)c1[nH]c2cc(OC)ccc2c1NC(=O)c1ccc2c(c1)OCO2,71.7*,-71.7,/,4.7,/,-2.7,11.9µM*
CCC(C)n1ncn(-c2ccc(N3CCN(c4ccc(OCC5COC(Cn6cncn6)(c6ccc(Cl)cc6Cl)O5)cc4)CC3)cc2)c1=O (stereo not given),83.0*!,-83.0,0.1,-6.0,/,-17.5,-11.2%
Cc1ccc(N(CC(=O)NCc2ccc(F)cc2)S(=O)(=O)c2c(C)n[nH]c2C)cc1,-16.6,16.6,0.3,-17.4,-1.6,-18.8,/
CC(=O)c1csc(COc2ccccc2)n1,-4.0,4.0,0.2,0.7,6.2,-5.8,/
SMILES,SR-BI HDL uptake,SR-BI DiI-HDL act,XiGFP reactiv,dFosB activator,rRNA inh HTS,PvdQ inh,DiI quench
Oc1ccccc1C=Nc1cccc2ccccc12,-2.5,2.5,0.1,3.1,2.2,-14.9,/
COc1ccccc1CN1CC(C(=O)N(Cc2cnn(C)c2)C(C)C)CCC1=O (stereo not given),-16.7,16.7,0.0,-7.6,6.8,-7.3,/
O=C(Nc1cccc(Cl)c1)Nc1sccc1-c1nc2ccccc2s1,105.5*,-105.5,-0.1,2.8,/,-10.4,10.8%
CCCN1C(=O)c2ccccc2NC1c1ccc(Cl)c(Cl)c1 (stereo not given),-13.4,13.4,0.2,-5.7,-50.0,5.8,/
Cc1ccc(F)cc1NC(=O)C1C2CCC(O2)C1C(=O)O (stereo not given),-23.5,23.5,0.2,-12.0,0.4,-6.1,-3.5%
CCOC(=O)C(NC(C)=O)(Nc1ccc(F)cc1)C(F)(F)F (stereo not given),1.7,-1.7,/,-4.6,/,3.5,/
COc1cccc(NC(=O)Cn2nc(Cc3cccnc3)c3ccccc3c2=O)c1,1.1,-1.1,0.0,-6.8,-3.2,-1.9,/
COc1c(C)cc(Br)cc1C(=O)Nc1ccccc1C,44.3,-44.3,0.2,-1.8,11.8,0.5,/
O=C(c1ccc(-n2nc(C(F)(F)F)c3c2CCCC3)cc1)N1CCOCC1,79.3*,-79.3,0.0,-5.8,-19.4,4.5,-0.9%
CCCc1nnc(NC(=O)CCS(=O)(=O)c2ccccc2)s1,5.1,-5.1,0.0,-1.5,7.7,0.9,/
Cc1ccc2c(c1)C(=O)C(=O)N2CC(=O)Nc1ccc(N2CCOCC2)cc1,3.9,-3.9,0.6,0.6,16.4,-16.4,-10.6%
CCc1noc(C)c1C(=O)Nc1ccc(-c2nnc3n2CCCCC3)cc1,-0.5,0.5,0.0,-3.8,6.8,2.4,/
COC(=O)C1C(=O)c2c([nH]c(C(=O)OC3CCCC3C)c2C)CC1C (stereo not given),36.7,-36.7,0.1,-13.5,-0.3,-14.5,-0.8%
O=C(OCc1ccccc1)N1CCC2CC1c1cc(-c3ccccc3)ccc12 (stereo not given),-11.4,11.4,0.0,-13.5,2.8,-18.2,-0.8%
